Experimental data taken from publication PMC9382716 (Biochemistry, 2021).
Read-outs that look alike come from different tables or passages of the source.

Assays:
[1] = target: T1, Drosophila melanogaster HhC (Drosophila melanogaster, UniProt Q02936); experiment: Cholesterolysis kinetics; assay type: biochemical; details: C−H−Y
T1 sequence (Q02936 258-471 limits assumed): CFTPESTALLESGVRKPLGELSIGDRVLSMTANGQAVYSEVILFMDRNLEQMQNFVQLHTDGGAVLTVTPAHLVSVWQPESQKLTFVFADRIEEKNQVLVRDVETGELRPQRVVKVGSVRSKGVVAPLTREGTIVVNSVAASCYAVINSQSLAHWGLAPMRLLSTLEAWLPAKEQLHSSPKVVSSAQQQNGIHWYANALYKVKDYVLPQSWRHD

HhC [2] = target: T2, HhC (Drosophila melanogaster, UniProt Q02936); assay type: binding; details: HhC 5 μM, tSP 10 μM, competitor 200 μM
T2 sequence (Q02936 258-471 limits assumed): T1 sequence (Q02936 258-471 limits assumed)
Method in brief: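 HhC at 5 μM with diazirine-bearing sterol probe tSP and 50 μM azide-linked fluorophore. Saturating cholesterol or test compound added as competitor. UV photolysis. Labeling read by SDS-PAGE with fluorescent gel imaging. Coomassie stain for total HhC.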

[3] = target: T1, Drosophila melanogaster HhC; details: read-out: KM as HhC substrate; cited from earlier work
HhC [4] = target: T2, HhC; experiment: MS/MS mapping of tSP binding site on HhC/tSP adduct; details: product form of HhC, preliminary MS/MS

Row | kmax as HhC substrate ([1]; no inhibitor) [s⁻¹] | effect on active-site photolabeling of HhC by tSP (HhC [2]) | difference in kmax/KM compared with cholesterol [1] [fold] | Km ([1]; read-out: KM as HhC substrate, no inhibitor) [µM] | site of probe attachment on HhC (HhC [4]) | SMILES | Km [3] [µM]
1 | 0.0019 | competitively blocks | – | – | – | CC(C)CCC[C@@H](C)[C@H]1CC[C@H]2[C@@H]3CC=C4C[C@@H](O)CC[C@]4(C)[C@H]3CC[C@]12C [cholesterol] | 1.5
2 | 0.0042 | – | < 2 | 6.8 | EQLHSSPK (HhC residues 174−181) | C#CCCCCOC(=O)CC[C@@H](C)[C@H]1CCC2C3CC4(N=N4)[C@H]4C[C@@H](O)CC[C@]4(C)C3CC[C@@]21C (stereo partly shown) [tSP] | –
